Consider three molecules from ChEMBL document CHEMBL1133105, “Antimalarial, antitrypanosomal, and antileishmanial activities and cytotoxicity of bis(9-amino-6-chloro-2-methoxyacridines): influence of the linker” (J Med Chem, 2000).

The test system of assay [1] is Plasmodium falciparum. The experiment in a line: Growth inhibition of chloroquine-sensitive Plasmodium falciparum 3D7.
For assay [2], the system named is Plasmodium falciparum. The experiment in a line: Parasite growth inhibition against Plasmodium falciparum W2. The class given is functional, organism-based. The procedure, abridged: (§1)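 Asynchronous cultures of each strain on human erythrocytes (0.5% parasitemia, 1% final hematocrit) were exposed to serially diluted drug for 24 h at 37 °C. Then 0.5 µCi [3H]hypoxanthine per well was added for 24 h. Incorporation was compared with a drug-free control on the same plate. IC50 was taken from the concentration-response curve as the mean of several independent experiments. DMSO was at most 0.1%.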

For assay [3], the system named is Plasmodium falciparum. The experiment in a line: Parasite growth inhibition against Plasmodium falciparum F32A. In kind it is functional, organism-based. The procedure, abridged:
as §1

In assay [4] the test system is Leishmania infantum. The assay can be described thus: Percentage of activity against Leishmania infantum at 12.5 uM Concentration; Toxic upon mouse primary peritoneal macrophages. The class given is functional, organism-based. The essentials:
(§2)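 Starch-stimulated mouse peritoneal macrophages, 30 000/well, infected after 24 h with spleen-derived L. infantum amastigotes (10:1) together with 2-fold drug dilutions (12.5–1.56 µM). Incubated 7 days at 37 °C, 5% CO2. Wright-stained slides scored microscopically as % reduction of total parasite load or of infected macrophages. Uninfected treated cultures judged microscopically for macrophage toxicity.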

Assay [5] has as its system MRC5. The experiment in a line: Cytotoxicity on MRC-5 cells at 12.5 uM. In kind it is functional. The conditions noted are these: Homo sapiens. The procedure, abridged:
(§3)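 MRC-5 human diploid embryonic lung cells seeded at 5 000/well, washed after 24 h, then given 2-fold drug dilutions (25, 12.5, 6.25, 3.13 µM) in RPMI + 5% FCS, final DMSO below 0.5%. Incubated 7 days at 37 °C, 5% CO2. MTT colorimetric read-out, scored as % reduction of absorbance at 540 nm versus untreated controls.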

The subject of assay [6] is MRC5. The assay can be described thus: Cytotoxicity on MRC-5 cells at 3.13 uM. In kind it is functional. The settings on record: Homo sapiens. The procedure, abridged: as §3
Assay [7] deals with Trypanosoma brucei. The experiment in a line: Percentage of activity against Trypanosoma brucei at 3.13 uM. The class given is functional. The essentials: (§4)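 Bloodstream-form T. brucei in HMI-9 medium, 10 000 parasites/well, exposed to 12.5, 6.25, 3.13 and 1.56 µM drug for 4 days. Read-out is % inhibition of parasite multiplication. Macrophage toxicity judged on mouse primary peritoneal macrophages.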

The test system of assay [8] is Plasmodium falciparum. The assay can be described thus: Parasite growth inhibition against Plasmodium falciparum GP1. The class given is functional, organism-based. The procedure, abridged: as §1
Assay [9] relates to Plasmodium falciparum. The assay can be described thus: Parasite growth inhibition against Plasmodium falciparum FCR3. In kind it is functional, organism-based. The procedure, abridged: as §1
Assay [10] deals with Trypanosoma cruzi. The assay can be described thus: Percentage of activity against Trypanosoma cruzi at 12.5 uM; Toxic upon mouse primary peritoneal macrophages. The class given is functional, organism-based. The procedure, abridged: (§5)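 Mouse peritoneal macrophages, 30 000/well, infected after 24 h with about 100 000 T. cruzi trypomastigotes per well plus 2-fold drug dilutions (12.5–1.56 µM). Incubated 4 days at 37 °C, 5% CO2. Methanol-fixed, Giemsa-stained and scored microscopically as % reduction of total parasite load (free trypomastigotes plus intracellular amastigotes) versus untreated controls.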

Assay [11] has as its system Trypanosoma brucei. The experiment in a line: Percentage of activity against Trypanosoma brucei at 6.25 uM. In kind it is functional. The procedure, abridged:
as §4

Assay [12] concerns Leishmania infantum. The assay can be described thus: Percentage of activity against Leishmania infantum at 1.56 uM. In kind it is functional. The essentials:
as §2

Assay [13] relates to Leishmania infantum. The assay can be described thus: Percentage of activity against Leishmania infantum at 3.13 uM. The class given is functional. The procedure, abridged:
as §2

Assay [14] has as its system Trypanosoma brucei. The experiment in a line: Percentage of activity against Trypanosoma brucei at 1.56 uM. In kind it is functional. The essentials: as §4
The test system of assay [15] is Plasmodium falciparum. The experiment in a line: Parasite growth inhibition against Plasmodium falciparum FCM29. In kind it is functional, organism-based. The essentials:
as §1

For assay [16], the system named is Trypanosoma cruzi. The experiment in a line: In Vitro evaluation for the percentage of activity towards Trypanosoma cruzi at 6.25 uM Concentration; Toxic upon mouse primary peritoneal macrophages. The class given is functional, organism-based. The essentials: as §5
Assay [17] has as its system MRC5. The assay can be described thus: Cytotoxicity on MRC-5 cells at 6.25 uM. In kind it is functional. The conditions noted are these: Homo sapiens. The procedure, abridged: as §3
In assay [18] the test system is Plasmodium falciparum. The experiment in a line: In vitro sensitivity for Plasmodium falciparum FcB1R. In kind it is functional, organism-based. The procedure, abridged: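 Asynchronous P. falciparum cultures in human erythrocytes (0.5% parasitemia, 1% haematocrit) exposed to serially diluted drug for 24 h at 37 °C. [3H]hypoxanthine (0.5 µCi/well) then added for a further 24 h. Uptake compared with drug-free controls on the same plate. IC50 taken from the concentration–response curve, averaged over independent experiments. DMSO ≤0.1%.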

Assay [19] concerns Trypanosoma cruzi. The experiment in a line: Percentage of activity against Trypanosoma cruzi at 1.56 uM. In kind it is functional. The procedure, abridged:
as §5

Assay [20] concerns Trypanosoma cruzi. The assay can be described thus: Percentage of activity against Trypanosoma cruzi at 3.13 uM. The class given is functional. The procedure, abridged: as §5
The subject of assay [21] is Plasmodium falciparum. The assay can be described thus: Parasite growth inhibition against Plasmodium falciparum K1. The class given is functional, organism-based. The essentials:
as §1

The test system of assay [22] is Leishmania infantum. The experiment in a line: Percentage of activity against Leishmania infantum at 6.25 uM; Toxic upon mouse primary peritoneal macrophages. The class given is functional, organism-based. The procedure, abridged:
as §2

Assay [23] deals with MRC5. The assay can be described thus: Cytotoxicity on MRC-5 cells at 25 uM. In kind it is functional. The conditions noted are these: Homo sapiens. The essentials:
as §3

Assay [24] has as its system Trypanosoma brucei. The experiment in a line: Percentage of activity against Trypanosoma brucei at 12.5 uM. The class given is functional. The essentials: as §4
Assay [25] has as its system Leishmania infantum. The assay can be described thus: In Vitro evaluation for the percentage of activity towards Leishmania infantum at 12.5 uM Concentration. In kind it is functional. The essentials: as §2
For assay [26], the system named is Trypanosoma cruzi. The assay can be described thus: Percentage of activity against Trypanosoma cruzi at 6.25 uM Concentration. In kind it is functional. The essentials: as §5
In assay [27] the test system is Leishmania infantum. The experiment in a line: Percentage of activity against Leishmania infantum 6.25 uM. The class given is functional. The essentials:
as §2

Assay [28] deals with Trypanosoma cruzi. The experiment in a line: Percentage of activity against Trypanosoma cruzi at 12.5 uM. In kind it is functional. The essentials: as §5

In general, IC50 refers to the concentration needed to halve the response being measured. Lower therefore signals higher potency. On to `COc1ccc2nc3cc(Cl)ccc3c(NCCCN(CCCNc3c4ccc(Cl)cc4nc4ccc(OC)cc34)C(=O)[C@@H](C)NC(=O)OC(C)(C)C)c2c1`, for which the IC50 with Plasmodium falciparum [1] stood at 57 nM; in the assay with Plasmodium falciparum [2] it was 18 nM; in the assay on Plasmodium falciparum [3] it was 89 nM; with Plasmodium falciparum [8], 66 nM; in the assay with Plasmodium falciparum [9] it was 32 nM; in the assay with Plasmodium falciparum [15], 11 nM. The IC50 was determined as 33 nM in the assay on Plasmodium falciparum [18] and 23 nM in the assay with Plasmodium falciparum [21]. The Cytotoxicity entry with Leishmania infantum [4], in the assay on Trypanosoma cruzi [10], in the assay on Trypanosoma cruzi [16] and in the assay on Leishmania infantum [22] was “Toxic” in each case. The molecule also displayed a cytotoxicity at 12.5 µM in the assay with MRC5 [5] of 84%. In the assay with MRC5 [6], the cytotoxicity at 3.13 µM stood at 81%. In the assay with Trypanosoma brucei [7], this molecule came in with a Parasite growth inhibition of 100%. Besides, the “Inhibition of parasite multiplication” value in the assay with Trypanosoma brucei [11] turned out to be 100%. Also, in the assay on Leishmania infantum [12], the “Antileishmanial activity (% reduction of parasite load)” value is on record as 95%. Besides, in the assay on Leishmania infantum [13], the “Percent antileishmanial activity (reduction of parasite load)” value is 99%. The “Percent inhibition of parasite multiplication” value in the assay on Trypanosoma brucei [14] was determined as 100%. Moreover, the cytotoxicity at 6.25 µM with MRC5 [17] was found to be 84%. Besides, in the assay with Trypanosoma cruzi [19], the Parasite load reduction is reported as 60%. Also, in the assay on Trypanosoma cruzi [20], the “Reduction of T. cruzi parasite load” value was found to be 95%. In the assay with MRC5 [23], this molecule showed a cytotoxicity at 25 µM of 100%.
With `COc1ccc2nc3cc(Cl)ccc3c(NCCCN3CCN(CCCNc4c5ccc(Cl)cc5nc5ccc(OC)cc45)CC3)c2c1`, the IC50 in the assay on Plasmodium falciparum [1] is 13 nM; with Plasmodium falciparum [2], 12 nM; in the assay on Plasmodium falciparum [3] it was 8 nM; with Plasmodium falciparum [8], 11 nM; with Plasmodium falciparum [9] it was 18 nM; with Plasmodium falciparum [15], 13 nM. Further, the IC50 in the assay on Plasmodium falciparum [18] was 17 nM; in the assay on Plasmodium falciparum [21], 16 nM. Moreover, the cytotoxicity at 12.5 µM in the assay with MRC5 [5] amounted to 0%. In the assay on MRC5 [6], this molecule gave a cytotoxicity at 3.13 µM of 0%. For the same molecule, the “Inhibition of parasite multiplication” value in the assay with Trypanosoma brucei [24] worked out at 100%; in the assay with Trypanosoma brucei [11], 90%. In the assay with Trypanosoma brucei [7], this molecule returned a Parasite growth inhibition of 80%. In addition, the “Antileishmanial activity (% reduction of parasite load)” value with Leishmania infantum [12] and in the assay on Leishmania infantum [27] was 0% each time. For the same molecule, in the assay with Leishmania infantum [13], the “Percent antileishmanial activity (reduction of parasite load)” value was determined as 0%. The “Percent inhibition of parasite multiplication” value in the assay with Trypanosoma brucei [14] worked out at 60%. In addition, the “Percent inhibition of Leishmania infantum” value in the assay with Leishmania infantum [25] came out at 0%. The cytotoxicity at 6.25 µM in the assay on MRC5 [17] turned out to be 0%. Also, the “Reduction of T. cruzi parasite load” value in the assay with Trypanosoma cruzi [26] and with Trypanosoma cruzi [20] was 0% throughout. The same molecule came in with a cytotoxicity at 25 µM in the assay with MRC5 [23] of 0%. Further, the “T. cruzi parasite load reduction” value in the assay on Trypanosoma cruzi [28] came out at 0%.
As for `COc1ccc2nc3cc(Cl)ccc3c(NCCCN(CCCNc3c4ccc(Cl)cc4nc4ccc(OC)cc34)C(=O)C(NC(=O)OC(C)(C)C)C(C)C)c2c1` (centres undefined), the IC50 in the assay on Plasmodium falciparum [1] turned out to be 49 nM; with Plasmodium falciparum [2] it was 40 nM; in the assay with Plasmodium falciparum [3] it was 57 nM; with Plasmodium falciparum [8], 83 nM; in the assay with Plasmodium falciparum [9], 22 nM; in the assay with Plasmodium falciparum [15], 16 nM. Besides, the IC50 was 25 nM in the assay on Plasmodium falciparum [18] and 36 nM in the assay on Plasmodium falciparum [21]. For the same molecule, the Cytotoxicity entry in the assay on Leishmania infantum [4], with Trypanosoma cruzi [10], in the assay with Trypanosoma cruzi [16] and with Leishmania infantum [22] was “Toxic” each time. Moreover, the cytotoxicity at 12.5 µM with MRC5 [5] is 59%. This molecule also displayed a cytotoxicity at 3.13 µM with MRC5 [6] of 43%. Besides, the Parasite growth inhibition in the assay on Trypanosoma brucei [7] is 100%. Further, the “Inhibition of parasite multiplication” value in the assay on Trypanosoma brucei [11] turned out to be 100%. Besides, the “Antileishmanial activity (% reduction of parasite load)” value in the assay on Leishmania infantum [12] is recorded as 95%. Moreover, the “Percent antileishmanial activity (reduction of parasite load)” value with Leishmania infantum [13] came to 99%. Moreover, the “Percent inhibition of parasite multiplication” value in the assay on Trypanosoma brucei [14] worked out at 100%. The same molecule gave a cytotoxicity at 6.25 µM with MRC5 [17] of 54%. This molecule also had a Parasite load reduction with Trypanosoma cruzi [19] of 70%. Moreover, in the assay with Trypanosoma cruzi [20], the “Reduction of T. cruzi parasite load” value worked out at 90%. This molecule also showed a cytotoxicity at 25 µM in the assay with MRC5 [23] of 60%.
